From ChEMBL document CHEMBL4196173, “Stabilized β-Hairpin Peptide Inhibits Insulin Degrading Enzyme” (J Med Chem, 2018)
Active and inactive are the calls of the source. The calls are words filed in the database; no cut-off is given here.

How the values were obtained:
[1] = Selectivity ratio of IC50 for ECE-1 (unknown origin) to IC50 for mouse His-tagged IDE (42 to 1019 residues)
[2] = Selectivity ratio of IC50 for ACE (unknown origin) to IC50 for mouse His-tagged IDE (42 to 1019 residues)
[3] = target: Insulin-degrading enzyme (Homo sapiens) (UniProt P14735); assay: Inhibition of IDE (unknown origin) assessed as potentiation of insulin-induced AKT phosphorylation in rat skeletal muscle cells at 100 uM preincubated for 10 mins followed insulin addition measured by Western blot analysis; type: cell-based
Procedure, shortened: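 Rat skeletal muscle cells were treated with 100 nM IDE plus peptide, for 10 min or at time points up to 24 h with 100 μM. Insulin (10 nM) was then added for 10 min. RIPA lysates were run on 10% SDS-PAGE and blotted for pAKT and AKT with GAPDH as loading control. Densitometry on three regions, two-tailed t test.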

[4] = Selectivity ratio of IC50 for NEP (unknown origin) to IC50 for mouse His-tagged IDE (42 to 1019 residues)
[5] = Drug uptake in human HeLa cells at 5 uM using FITC-labeled compound after 2 hrs at 310 K by DAPI-staining based confocal microscopy; type: ADME, cell-based
[6] = Drug uptake in human HeLa cells at 5 uM using FITC-labeled compound after 2 hrs at 310 K by trypan blue-fluorescence based FACS analysis; type: ADME, cell-based
Procedure, shortened: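 HeLa cells were grown overnight in DMEM with 10% FBS, then given 5 μM FITC-labelled peptide in FBS-free medium for 2 h at 310 K. Cells were washed with PBS and 0.4% trypan blue, trypsinized and washed. Mean fluorescence was measured by flow cytometry with gated cell counts. Three independent experiments.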

[7] = Drug uptake in human HeLa cells at 5 uM using FITC-labeled compound after 2 hrs at 310 K by LC-MS analysis; type: ADME, cell-based
Procedure, shortened: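 HeLa cells were exposed to FITC-labelled peptide for 2 h, washed with PBS and 0.4% trypan blue, then trypsinized, washed and lysed. The lysates were examined by LC–MS.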

[8] = Hemolytic activity against mouse RBC at 300 uM after 1 hr at 310 K; type: ADME, cell-based, Erythrocyte; settings: mouse red blood cells (erythrocytes), read-out: Activity
Procedure, shortened: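 Fresh mouse red cells were washed six times and suspended at 1 × 10^8 cells/mL in PBS. Peptides at 2.3–300 μM were added for 1 h at 310 K. After centrifugation, hemoglobin in the supernatant was read at 576 nm. PBS served as 0% and 0.1% Triton X-100 as 100% lysis. Three independent experiments in duplicate.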

[9] = Metabolic stability in 25% mouse serum assessed as compound remaining at 250 uM up to 24 hrs by LC-MS analysis; type: ADME, cell-free
Procedure, shortened: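 Peptide at a final 250 μM in 25% mouse serum was incubated at 310 K for 0–24 h. Samples were quenched in 12% TCA in H2O/CH3CN (1:1) and chilled at 277 K for 15 min. After centrifugation, the intact peptide in the supernatant was quantified by LC–MS. Three independent experiments.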

[10] = target: Insulin-degrading enzyme (Homo sapiens) (UniProt P14735); assay: Inhibition of IDE (unknown origin)-mediated FITC-insulin degradation in rat skeletal muscle cells at 100 uM after 10 mins at 310 K by DAPI-staining based fluorescent inverted microscopic imaging analysis; type: cell-based
Procedure, shortened: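 Rat skeletal muscle cells on coverslips were given 100 nM wild-type IDE and 100 μM peptide for 10 min at 310 K, then FITC-insulin for a further 10 min. Cells were washed, fixed in 4% paraformaldehyde, stained with DAPI and imaged by fluorescent inverted microscopy. Repeated three times.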

Mus musculus [11] = assay: Toxicity in lean C57BL/6J mouse assessed as behavioral changes at 80 mg/kg, ip; type: organism-based; settings: in vivo
Procedure, shortened: (§1)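 Male lean C57BL/6J mice (13–15 weeks) received 80 mg kg−1 i.p. or PBS vehicle (n = 6 each). Behaviour and body weight were monitored.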

Mus musculus [12] = assay: Toxicity in lean C57BL/6J mouse assessed as body weight change at 80 mg/kg, ip after 3 days; type: organism-based; settings: in vivo, 72 h; procedure, shortened: as §1
Mus musculus [13] = assay: Anti-diabetic activity in DIO C57BL/6J mouse model assessed as reduction in glucose levels at 80 mg/kg, ip administered 30 min prior to glucose stimulation […] by GTT; type: functional, organism-based
Mus musculus [14] = assay: Hypoglycemic activity in lean C57BL/6J mouse at 80 mg/kg, ip administered 30 min prior to insulin injection measured up to 75 mins post insulin injection by ITT; type: functional, organism-based
Procedure, shortened: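 Lean male mice were fasted 6 h, then given 80 mg kg−1 i.p. or PBS (n = 6) 30 min before subcutaneous insulin (0.25 U kg−1 in saline). Tail blood glucose was read at −30 to 75 min. Mean ± SEM, two-tailed t test, repeated three times.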

Mus musculus [15] = assay: Induction of glucagon levels in lean C57BL/6J mouse at 80 mg/kg, ip after 30 to 120 mins post injection by ELISA; type: functional, organism-based
Procedure, shortened: (§2)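 Male lean C57BL/6J mice received 80 mg kg−1 i.p. (n = 5) or PBS. At 30 or 120 min, heparinized blood was taken from tail or eye socket and spun to plasma. Insulin (5 μL plasma), C-peptide, glucagon, beta-endorphin and TNF alpha (10 μL each) were measured by ultrasensitive ELISA. Mean ± SEM, two-tailed t test.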

Mus musculus [16] = assay: Effect on basal c-peptide levels in lean C57BL/6J mouse at 80 mg/kg, ip after 30 to 120 mins post injection by ELISA; type: ADME, organism-based; settings: in vivo; procedure, shortened: as §2
Mus musculus [17] = assay: Effect on basal TNFalpha levels in lean C57BL/6J mouse at 80 mg/kg, ip after 30 to 120 mins post injection by ELISA; type: ADME, organism-based; settings: in vivo; procedure, shortened: as §2
[18] = Tmax in lean C57BL/6J mouse at 100 mg/kg, ip by LC-MS analysis; type: ADME, organism-based; settings: in vivo
Procedure, shortened: (§3)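 Male lean C57BL/6J mice, 13–15 weeks old, given one i.p. dose of 100 mg kg−1 (n = 5). Tail or eye-socket blood was taken from 20 min to 43 h and spun to plasma. 30 μL plasma was mixed with 100 μL 10% TCA in H2O/CH3CN (1:1) and chilled at 277 K for 15 min. After centrifugation the peptide left in the supernatant was quantified by LC–MS. Two independent experiments.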

[19] = Cmax in lean C57BL/6J mouse at 100 mg/kg, ip by LC-MS analysis; type: ADME, organism-based; parameters: dose 100 mg/kg, route intraperitoneal; settings: in vivo; procedure, shortened: as §3
Mus musculus [20] = assay: AUC (0 to 43 hrs) in lean C57BL/6J mouse at 100 mg/kg, ip by LC-MS analysis; type: ADME, organism-based; parameters: time < 43 hr, dose 100 mg/kg, route intraperitoneal; settings: in vivo; procedure, shortened: as §3
[21] = Absolute bioavailability in lean C57BL/6J mouse at 100 mg/kg, ip by LC-MS analysis; type: ADME, organism-based; settings: in vivo
Procedure, shortened: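 Mice received the peptide by orbital i.v. injection (taken as 100%) or by i.p. injection. Plasma was sampled from 20 min to 43 h, TCA-precipitated and analysed by LC–MS. Fabc% = (AUCip × Div)/(AUCiv × Dip) × 100%. Two independent experiments.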

[22] = Drug uptake in brain parenchyma of lean C57BL/6J mouse at 40 mg/kg, iv using cy5-labeled compound by two-photon microscopic analysis; settings: in vivo

Insulin-degrading enzyme (Homo sapiens), sequence (P14735 whole entry): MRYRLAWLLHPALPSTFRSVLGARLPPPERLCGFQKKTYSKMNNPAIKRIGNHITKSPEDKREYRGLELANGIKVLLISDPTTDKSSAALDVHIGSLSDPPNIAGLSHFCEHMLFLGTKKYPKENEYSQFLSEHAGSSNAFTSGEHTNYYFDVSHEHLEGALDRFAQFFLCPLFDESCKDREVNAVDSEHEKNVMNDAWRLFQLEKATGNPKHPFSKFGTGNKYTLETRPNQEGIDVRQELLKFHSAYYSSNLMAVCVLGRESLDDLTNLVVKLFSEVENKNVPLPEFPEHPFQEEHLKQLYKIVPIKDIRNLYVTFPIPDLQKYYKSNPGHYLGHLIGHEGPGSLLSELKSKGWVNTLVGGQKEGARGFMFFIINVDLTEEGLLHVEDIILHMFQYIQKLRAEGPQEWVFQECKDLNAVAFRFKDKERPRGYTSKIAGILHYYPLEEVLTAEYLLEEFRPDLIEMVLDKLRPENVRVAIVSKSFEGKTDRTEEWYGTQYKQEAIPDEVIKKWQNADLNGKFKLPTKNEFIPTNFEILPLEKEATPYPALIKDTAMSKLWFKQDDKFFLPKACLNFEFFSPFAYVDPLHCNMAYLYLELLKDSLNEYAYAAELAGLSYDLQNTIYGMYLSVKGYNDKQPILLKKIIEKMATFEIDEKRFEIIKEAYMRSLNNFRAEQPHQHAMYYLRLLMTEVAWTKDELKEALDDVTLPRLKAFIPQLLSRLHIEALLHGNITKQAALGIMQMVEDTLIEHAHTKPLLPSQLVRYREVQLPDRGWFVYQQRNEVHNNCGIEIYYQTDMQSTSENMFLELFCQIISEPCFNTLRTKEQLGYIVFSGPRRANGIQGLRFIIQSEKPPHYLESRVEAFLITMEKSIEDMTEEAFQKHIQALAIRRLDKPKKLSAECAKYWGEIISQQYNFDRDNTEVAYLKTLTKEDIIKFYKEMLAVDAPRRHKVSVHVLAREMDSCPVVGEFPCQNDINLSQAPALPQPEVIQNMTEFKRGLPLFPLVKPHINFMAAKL

- Ratio IC50 [1]: > 1000
- Ratio IC50 [2]: > 1000
- inhibition [3]: Active
- Ratio IC50 [4]: > 1000
- Drug uptake [5]: Active
- Drug uptake [6]: Active
- Drug uptake [7]: Active
- Stability [9]: Unstable
- inhibition [10]: Active
- Tmax [18]: 1.4 h
- Cmax [19]: 619 µg/mL
- AUC (Mus musculus [20]): 7600 µg·h/mL
- bioavailability [21]: 83.5%
- Drug uptake [22]: Not Active
Compound: CC(=O)N[C@@H](CCC(=O)O)C(=O)N[C@@H](Cc1c[nH]c2ccccc12)C(=O)N[C@@H](CCCNC(=N)N)C(=O)N[C@@H](Cc1ccccc1)C(=O)N[C@H]1CC(=O)NC[C@@H](C(=O)N[C@@H](CC(C)C)C(=O)N[C@@H](Cc2ccc(O)cc2)C(=O)N[C@@H](CC(C)C)C(=O)N[C@H](C(=O)N[C@@H](CS)C(=O)NCC(N)=O)C(C)C)NC(=O)[C@H](CCC(=O)O)NC(=O)[C@@H]2CCCN2C(=O)[C@H]2CCCN2C(=O)CNC1=O
- hemolysis at 1 h, 300 µM [8]: < 10%
- Activity (Mus musculus [11]): Non-Toxic
- Activity (Mus musculus [12]): Non-Toxic
- Activity (Mus musculus [13]): Active
- Activity (Mus musculus [14]): Active
- Activity (Mus musculus [15]): Active
- Activity (Mus musculus [16]): Non-Toxic
- Activity (Mus musculus [17]): Non-Toxic
